# What was measured:
# Assay type in all cases: functional
# OVCAR-3 = assay: Cytotoxicity against human OVCAR3 cells assessed as cell growth at 10 '-5 M after 48 hrs by sulforhodamine B assay; conditions: OVCAR-3, 48 h, read-out: Activity
# MDA-MB-435 = assay: Cytotoxicity against human MDA-MB-435 cells assessed as cell growth at 10 uM after 48 hrs by sulforhodamine B assay; conditions: MDA-MB-435, 48 h, read-out: Activity
# SNB-19 = assay: Cytotoxicity against human SNB19 cells assessed as cell growth at 10 '-5 M after 48 hrs by sulforhodamine B assay; conditions: SNB-19, 48 h, read-out: Activity
# OVCAR-5 = assay: Growth inhibition of human OVCAR5 cells after 48 hrs by sulforhodamine B assay; conditions: OVCAR-5, 48 h
# Procedure, shortened: (§1)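 Adherent NCI-60 lines were grown in RPMI 1640 with 5% FBS and 2 mM L-glutamine, plated at 5000–40,000 cells/well and preincubated 24 h. They were then exposed to five concentrations (0.01–100 µM, from a DMSO stock) for 48 h at 37 °C, 5% CO2. Cells were fixed with cold TCA (10% final, 60 min, 4 °C) and stained with 0.4% SRB. Dye was solubilized in 10 mM Tris base and A515 read. GI50 was derived from time-zero, control and treated absorbances.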
# CCRF-CEM = assay: Cytotoxicity against human CCRF-CEM cells assessed as cell growth at 1 uM after 48 hrs by sulforhodamine B assay; conditions: read-out: Activity
# Procedure, shortened: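 CCRF-CEM suspension leukemia cells in RPMI 1640 with 5% FBS and 2 mM L-glutamine, plated 24 h before dosing. Five concentrations (0.01–100 µM) were applied from a DMSO stock for 48 h at 37 °C. Settled cells were fixed with 80% TCA (final 16%) and stained with SRB, with read-out at 515 nm. Percent growth was derived from time-zero and control absorbances.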
# NCI-H23 = assay: Cytotoxicity against human NCI-H23 cells assessed as cell growth at 10 '-5 M after 48 hrs by sulforhodamine B assay; conditions: NCI-H23, 48 h, read-out: Activity
# NCI-H322M [1] = assay: Cytotoxicity against human NCI-H322M cells assessed as cell growth at 10 uM after 48 hrs by sulforhodamine B assay; conditions: read-out: Activity
# SK-MEL-5 = assay: Cytotoxicity against human SK-MEL-5 cells assessed as cell growth at 10 uM after 48 hrs by sulforhodamine B assay; conditions: SK-MEL-5, 48 h, read-out: Activity
# MOLT-4 = assay: Cytotoxicity against human MOLT4 cells assessed as cell growth at 100 uM after 48 hrs by sulforhodamine B assay; conditions: MOLT-4, 48 h, read-out: Activity
# NCI-H522 [2] = assay: Growth inhibition of human NCI-H522 cells after 48 hrs by sulforhodamine B assay; conditions: NCI-H522, 48 h; procedure, shortened: as §1
# NCI-H322M [3] = assay: Cytotoxicity against human NCI-H322M cells assessed as cell growth at 10 '-5 M after 48 hrs by sulforhodamine B assay; conditions: read-out: Activity
# NCI/ADR-RES = assay: Cytotoxicity against human NCI/ADR-RES cells assessed as cell growth at 0.01 uM after 48 hrs by sulforhodamine B assay; conditions: read-out: Activity
# OVCAR-4 = assay: Cytotoxicity against human OVCAR4 cells assessed as cell growth at 0.01 uM after 48 hrs by sulforhodamine B assay; conditions: OVCAR-4, 48 h, read-out: Activity
# NCI-H522 [4] = assay: Cytotoxicity against human NCI-H522 cells assessed as cell growth at 0.1 uM after 48 hrs by sulforhodamine B assay; conditions: NCI-H522, 48 h, read-out: Activity
# HCT-15 = assay: Growth inhibition of human HCT15 cells after 48 hrs by sulforhodamine B assay; conditions: HCT-15, 48 h; procedure, shortened: as §1
# BT-549 [5] = assay: Cytotoxicity against human BT549 cells assessed as cell growth at 100 uM after 48 hrs by sulforhodamine B assay; conditions: BT-549, 48 h, read-out: Activity
# Procedure, shortened: (§2)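 NCI-60 five-dose screen. Cells were grown in RPMI 1640 with 5% FBS and 2 mM L-glutamine and preincubated 24 h. Compound (DMSO stock) was tested at 0.01, 0.1, 1, 10 and 100 µM for 48 h at 37 °C. Cells were fixed in situ with cold TCA (final 10%) and stained with 0.4% SRB. A515 was read, and percent growth was calculated against time-zero and control plates.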
# HOP-62 = assay: Cytotoxicity against human HOP62 cells assessed as cell growth at 100 uM after 48 hrs by sulforhodamine B assay; conditions: HOP-62, 48 h, read-out: Activity
# Procedure, shortened: (§3)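 Five-dose NCI panel run at 0.01, 0.1, 1, 10 and 100 µM. Cells were in RPMI 1640 with 5% FBS and 2 mM L-glutamine, seeded at 5000–40,000 cells/well and pre-incubated 24 h. Drug was diluted from a DMSO stock into medium with 50 µg/ml gentamicin. Exposure was 48 h at 37 °C, 5% CO2. Cells were fixed with cold TCA and stained with 0.4% SRB, read at 515 nm. Percent growth came from time-zero, control and test absorbances.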
# SK-MEL-2 [6] = assay: Cytotoxicity against human SK-MEL-2 cells assessed as cell growth at 10 uM after 48 hrs by sulforhodamine B assay; conditions: SK-MEL-2, 48 h, read-out: Activity
# SW-620 = assay: Cytotoxicity against human SW620 cells assessed as cell growth at 10 uM after 48 hrs by sulforhodamine B assay; conditions: SW-620, 48 h, read-out: Activity
# RPMI-8226 = assay: Cytotoxicity against human RPMI8226 cells assessed as cell growth at 100 uM after 48 hrs by sulforhodamine B assay; conditions: RPMI-8226, 48 h, read-out: Activity
# MCF7 = assay: Cytotoxicity against human MCF7 cells assessed as cell growth at 0.01 uM after 48 hrs by sulforhodamine B assay; conditions: MCF7, 48 h, read-out: Activity
# CAKI-1 = assay: Cytotoxicity against human Caki1 cells assessed as cell growth at 0.01 uM after 48 hrs by sulforhodamine B assay; conditions: CAKI-1, 48 h, read-out: Activity; procedure, shortened: as §2
# SNB-75 = assay: Cytotoxicity against human SNB75 cells assessed as cell growth at 100 uM after 48 hrs by sulforhodamine B assay; conditions: SNB-75, 48 h, read-out: Activity
# HT-29 = assay: Cytotoxicity against human HT-29 cells assessed as cell growth at 0.1 uM after 48 hrs by sulforhodamine B assay; conditions: HT-29, 48 h, read-out: Activity; procedure, shortened: as §3
# SK-MEL-2 [7] = assay: Cytotoxicity against human SK-MEL-2 cells assessed as cell growth at 100 uM after 48 hrs by sulforhodamine B assay; conditions: SK-MEL-2, 48 h, read-out: Activity
# BT-549 [8] = assay: Growth inhibition of human BT549 cells after 48 hrs by sulforhodamine B assay; conditions: BT-549, 48 h
# Procedure, shortened: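 Cells were in RPMI 1640 with 5% FBS and pre-incubated 24 h. Read-out was TCA fixation, SRB staining and absorbance at 515 nm. GI50 was the concentration where [(Ti−Tz)/(C−Tz)]×100 = 50, taken from log concentration vs % growth curves. It is given as ">" the top concentration when not reached.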
# [9] = read-out: LC50 (the source's name)
smiles,measurement,setting,value
Cc1ccc2nc(Nc3c(C)cccc3C)sc2c1,growth at 10 µM,OVCAR-3,18.7%
same,growth at 10 µM,MDA-MB-435,-26%
same,growth at 10 µM,SNB-19,59.5%
same,GI50,OVCAR-5,> 100000 nM
same,LC50,OVCAR-5,> 100000 nM
same,TGI,OVCAR-5,> 100000 nM
same,growth at 1 µM,CCRF-CEM,72%
same,growth at 10 µM,NCI-H23,57.5%
same,growth at 10 µM,NCI-H322M [1],67%
same,growth at 10 µM,SK-MEL-5,33%
same,growth at 100 µM,MOLT-4,86%
same,GI50,NCI-H522 [2],552 nM
same,TGI,NCI-H522 [2],> 100000 nM
same,CC50,NCI-H522 [2]; [9],> 100000 nM
same,growth at 10 µM,NCI-H322M [3],71%
same,growth at 0.01 µM,NCI/ADR-RES,98%
same,growth at 0.01 µM,OVCAR-4,97%
same,growth at 0.1 µM,NCI-H522 [4],85%
same,GI50,HCT-15,920 nM
same,LC50,HCT-15,> 100000 nM
same,TGI,HCT-15,> 100000 nM
same,growth at 100 µM,BT-549 [5],73%
same,growth at 100 µM,HOP-62,10%
same,growth at 10 µM,SK-MEL-2 [6],48%
same,growth at 10 µM,SW-620,22%
same,growth at 100 µM,RPMI-8226,73%
same,growth at 0.01 µM,MCF7,90%
same,growth at 0.01 µM,CAKI-1,93%
same,growth at 100 µM,SNB-75,32%
same,growth at 0.1 µM,HT-29,92%
same,growth at 100 µM,SK-MEL-2 [7],53%
same,TGI,BT-549 [8],> 100000 nM
same,CC50,BT-549 [8]; [9],> 100000 nM
Clc1cccc(Cl)c1Nc1nc2cccc(Cl)c2s1,growth at 10 µM,OVCAR-3,-61.4%
same,growth at 10 µM,MDA-MB-435,-77%
same,growth at 10 µM,SNB-19,13.8%
same,GI50,OVCAR-5,1480 nM
same,LC50,OVCAR-5,5610 nM
same,TGI,OVCAR-5,2880 nM
same,growth at 1 µM,CCRF-CEM,62%
same,growth at 10 µM,NCI-H23,-10.5%
same,growth at 10 µM,NCI-H322M [1],-83%
same,growth at 10 µM,SK-MEL-5,-95%
same,growth at 100 µM,MOLT-4,-23%
same,GI50,NCI-H522 [2],1020 nM
same,TGI,NCI-H522 [2],2610 nM
same,growth at 10 µM,NCI-H322M [3],9.8%
same,growth at 0.01 µM,NCI/ADR-RES,99%
same,growth at 0.01 µM,OVCAR-4,94%
same,growth at 0.1 µM,NCI-H522 [4],86%
same,GI50,HCT-15,1160 nM
same,LC50,HCT-15,5690 nM
same,TGI,HCT-15,2570 nM
same,growth at 100 µM,BT-549 [5],-48%
same,growth at 100 µM,HOP-62,-75%
same,growth at 10 µM,SK-MEL-2 [6],-64%
same,growth at 10 µM,SW-620,-86%
same,growth at 100 µM,RPMI-8226,-13%
same,growth at 0.01 µM,MCF7,90%
same,growth at 0.01 µM,CAKI-1,92%
same,growth at 100 µM,SNB-75,4%
same,growth at 0.1 µM,HT-29,96%
same,growth at 100 µM,SK-MEL-2 [7],-44%
same,GI50,BT-549 [8],1500 nM
same,TGI,BT-549 [8],3010 nM

# Source: ChEMBL document CHEMBL2040734, “Benzothiazoles: search for anticancer agents” (2012)
